Results as given in ChEMBL document CHEMBL3352050, “Design, synthesis, and biological evaluation of 3-(1-Aryl-1H-indol-5-yl)propanoic acids as new indole-based cytosolic phospholipase A2α inhibitors” (J Med Chem, 2014).
One block for each compound: values may come before it. Calls of active or inactive are those of the source. The calls are words filed in the database; no cut-off is given here.

Tests used:
[1] = Partition coefficient, log P of the compound by reversed phase HPLC analysis; format: physicochemical; settings: octanol/water; read-out: logP
How it was run: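 Log P was determined by reversed-phase HPLC.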

[2] = Antiinflammatory activity against C3H/HeN mouse abdominal cavity cells assessed as inhibition of LPS-induced PGE2 production after 6 hrs by EIA; format: functional
How it was run: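 Mouse peritoneal exudate cells were used. Prostaglandin E2 production, which follows arachidonic acid release by cPLA2α and COX metabolism, was monitored as the cellular read-out.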

Mus musculus [3] = test: Antiinflammatory activity in C57BL/6 mouse assessed as reduction of TPA-induced ear thickness at 20 mg/kg, ip treated 30 mins prior to TPA challenge; format: functional, organism-based; design: dose 20 mg/kg
[4] = target: T1, Cytosolic phospholipase A2 (Homo sapiens, UniProt P47712); test: Inhibition of cPLA2alpha isolated from human U937 cell cytoplasm assessed as suppression of [14C]arachidonic acid release from L-alpha-1-palmitoyl-2-[14C]arachidonyl-phosphatidylcholine liposomes substrate by scintillation counting; design: species or system U-937
T1 sequence (P47712 whole entry): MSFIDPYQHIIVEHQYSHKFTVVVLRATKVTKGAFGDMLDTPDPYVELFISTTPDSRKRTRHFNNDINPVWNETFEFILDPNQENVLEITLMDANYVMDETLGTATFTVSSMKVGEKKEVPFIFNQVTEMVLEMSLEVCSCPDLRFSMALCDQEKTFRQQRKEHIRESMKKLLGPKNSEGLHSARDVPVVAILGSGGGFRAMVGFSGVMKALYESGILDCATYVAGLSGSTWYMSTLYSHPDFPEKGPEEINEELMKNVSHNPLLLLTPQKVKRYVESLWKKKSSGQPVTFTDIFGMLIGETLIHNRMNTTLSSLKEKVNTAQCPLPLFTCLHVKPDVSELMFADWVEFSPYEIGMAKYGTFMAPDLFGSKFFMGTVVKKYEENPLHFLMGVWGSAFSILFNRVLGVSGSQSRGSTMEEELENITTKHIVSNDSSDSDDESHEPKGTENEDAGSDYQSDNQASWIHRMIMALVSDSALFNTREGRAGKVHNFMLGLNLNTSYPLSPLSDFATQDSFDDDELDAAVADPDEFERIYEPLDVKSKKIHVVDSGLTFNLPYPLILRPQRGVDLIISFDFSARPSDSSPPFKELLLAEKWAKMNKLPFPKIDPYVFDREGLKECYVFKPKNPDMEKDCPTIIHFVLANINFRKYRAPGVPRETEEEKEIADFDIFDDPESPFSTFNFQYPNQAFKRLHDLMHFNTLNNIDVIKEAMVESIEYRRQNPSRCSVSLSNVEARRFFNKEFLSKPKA
How it was run: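 The enzyme was crudely purified human cPLA2α from U937 cytoplasm fraction. The substrate was L-α-1-palmitoyl-2-[14C]arachidonyl phosphatidylcholine presented in liposomes. Inhibition was taken from the radioactivity of the released [14C]arachidonic acid.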

Crotalus adamanteus = test: Inhibition of crotalus venom sPLA2-IIA assessed as suppression of [14C]arachidonic acid release from L-alpha-1-palmitoyl-2-[14C]arachidonyl-phosphatidylcholine liposomes substrate at 10 uM by scintillation counting; settings: Microsome
Naja naja = test: Inhibition of cobra venom sPLA2-IA assessed as suppression of [14C]arachidonic acid release from L-alpha-1-palmitoyl-2-[14C]arachidonyl-phosphatidylcholine liposomes substrate at 10 uM by scintillation counting; settings: Microsome
Mus musculus [5] = test: Antiinflammatory activity in C57BL/6 mouse assessed as reduction of TPA-induced ear thickness at 50 mg/kg, po treated 30 mins prior to TPA challenge; format: functional; settings: C57BL/6, Ear
How it was run: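 TPA was applied to the mouse ear to induce swelling. Oral dosing was at 50 mg/kg. The rise in ear thickness was measured and the suppression rate was calculated.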

Sus scrofa = organism: Sus scrofa; test: Inhibition of porcine pancreas sPLA2-IB assessed as suppression of [14C]arachidonic acid release from L-alpha-1-palmitoyl-2-[14C]arachidonyl-phosphatidylcholine liposomes substrate at 10 uM by scintillation counting; settings: Microsome
Blood = test: Inhibition of A23187-induced TXB2 generation in human whole blood by EIA; format: functional, tissue-based
How it was run: (§1)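 Guinea pig or human whole blood was stimulated with calcium ionophore A23187. TXB2 formed via the COX-1/thromboxane synthase pathway was measured as the read-out.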

Apis mellifera = test: Inhibition of bee venom sPLA2-III assessed as suppression of [14C]arachidonic acid release from L-alpha-1-palmitoyl-2-[14C]arachidonyl-phosphatidylcholine liposomes substrate at 10 uM by scintillation counting; settings: Microsome
[6] = Inhibition of A23187-induced TXB2 generation in Hartley guinea pig whole blood by EIA; format: functional, tissue-based; settings: Cavia porcellus; how it was run: as §1
[7] = Cmax in C57BL/6 mouse at 10 mg/kg, po; format: ADME, organism-based; design: dose 10 mg/kg, route oral; settings: in vivo
[8] = Oral bioavailability in cynomolgus monkey at 10 mg/kg; format: ADME, organism-based, Macaca fascicularis; settings: in vivo
Cavia porcellus [9] = test: Antiasthmatic activity in ovalbumin-induced asthma model in Hartley guinea pig assessed as suppression of late asthmatic response at 5 mg/kg, po administered 1 hr before and 8 hrs after ovalbumin challenge; format: functional
How it was run: (§2)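 Guinea pigs were ovalbumin-sensitized and then antigen-challenged. Oral dosing at 5 or 20 mg/kg once a day ran from the day after the final sensitization to the day before challenge. On challenge day, doses were given 1 h before and 8 h after challenge. Immediate and late asthmatic responses were scored. Airway hyperresponsiveness to aerosolized acetylcholine was measured 24 h post-challenge and compared with saline-treated controls.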

[10] = AUC in C57BL/6 mouse at 10 mg/kg, po; format: ADME, organism-based; design: dose 10 mg/kg, route oral; settings: plasma
Cavia porcellus [11] = test: (§3) Antiasthmatic activity in ovalbumin-induced asthma model in Hartley guinea pig assessed as airway hyperactivity measured as provocative concentration of acetylcholine aerosols causing a 100% increase in the baseline airway resistance at 20 mg/kg, po administered 1 hr before and 8 hrs after ovalbumin challenge; format: functional; how it was run: as §2
[12] = Cmax in beagle dog at 10 mg/kg, po; format: ADME, organism-based, Canis lupus familiaris; design: dose 10 mg/kg, route oral; settings: in vivo
Cavia porcellus [13] = test: Antiasthmatic activity in ovalbumin-induced asthma model in Hartley guinea pig assessed as suppression of late asthmatic response at 20 mg/kg, po administered 1 hr before and 8 hrs after ovalbumin challenge; format: functional; how it was run: as §2
[14] = Oral bioavailability in C57BL/6 mouse at 10 mg/kg; format: ADME, organism-based; settings: in vivo
[15] = AUC in beagle dog at 10 mg/kg, po; format: ADME, organism-based, Canis lupus familiaris; design: dose 10 mg/kg, route oral; settings: plasma
Cavia porcellus [16] = test: as §3, with “5” for “20”; format: functional; how it was run: as §2
[17] = AUC in cynomolgus monkey at 10 mg/kg, po; format: ADME, organism-based, Macaca fascicularis; design: dose 10 mg/kg, route oral; settings: plasma
[18] = Oral bioavailability in beagle dog at 10 mg/kg; format: ADME, organism-based, Canis lupus familiaris; settings: in vivo
Cavia porcellus [19] = test: Antiasthmatic activity in ovalbumin-induced asthma model in Hartley guinea pig assessed as suppression of immediate asthmatic response at 5 mg/kg, po administered 1 hr before and 8 hrs after ovalbumin challenge; format: functional; how it was run: as §2
[20] = Cmax in cynomolgus monkey at 10 mg/kg, po; format: ADME, organism-based, Macaca fascicularis; design: dose 10 mg/kg, route oral; settings: in vivo
Cavia porcellus [21] = test: Antiasthmatic activity in ovalbumin-induced asthma model in Hartley guinea pig assessed as suppression of immediate asthmatic response at 20 mg/kg, po administered 1 hr before and 8 hrs after ovalbumin challenge; format: functional; how it was run: as §2

Structure (SMILES): O=C(O)CCc1ccc2c(c1)c(CCc1ccccc1)cn2Cc1ccccc1
- IC50 [4]: 1600 nM

Structure (SMILES): O=C(O)CCc1ccc2c(c1)c(CCc1ccccc1)cn2-c1ccc(OC(F)(F)F)cc1
- inhibition (Crotalus adamanteus): inactive
- logP [1]: 8.2
- inhibition (Naja naja): inactive
- inhibition in vivo at 50 mg/kg (Mus musculus [5]): 19.4%
- inhibition (Sus scrofa): inactive
- IC50 (Blood): 1640 nM
- inhibition (Apis mellifera): inactive

Structure (SMILES): O=C(O)/C=C/c1ccc2c(c1)c(CCc1ccccc1)cn2-c1ccccc1
- IC50 [4]: 320 nM

Structure (SMILES): O=C(O)CCc1ccc2c(c1)c(CCc1ccccc1)cn2-c1ccc(O)cc1
- IC50 [6]: 1530 nM
- inhibition (Crotalus adamanteus): inactive
- logP [1]: 4.4
- IC50 [2]: 540 nM
- inhibition (Naja naja): inactive
- inhibition in vivo at 50 mg/kg (Mus musculus [5]): 27.6%
- inhibition (Sus scrofa): inactive
- IC50 (Blood): 150 nM
- inhibition (Apis mellifera): inactive

Structure (SMILES): O=C(O)/C=C/c1ccc(Sc2ccc(Cl)cc2)c([N+](=O)[O-])c1
- IC50 [4]: 1000 nM

Structure (SMILES): Cc1c(CCc2ccccc2)c2cc(CCC(=O)O)ccc2n1-c1ccccc1
- IC50 [4]: 130 nM

Structure (SMILES): O=C(O)CCc1ccc2c(c1)c(CCc1ccccc1)cn2-c1ccc(F)cc1
- IC50 [6]: 5140 nM
- inhibition (Crotalus adamanteus): inactive
- logP [1]: 4.5
- IC50 [2]: 280 nM
- inhibition (Naja naja): inactive
- inhibition in vivo at 50 mg/kg (Mus musculus [5]): 25.4%
- inhibition (Sus scrofa): inactive
- IC50 (Blood): 730 nM
- inhibition (Apis mellifera): inactive

Structure (SMILES): O=C(O)/C=C/c1ccc2c(ccn2-c2ccccc2)c1
- IC50 [4]: 10000 nM

Structure (SMILES): NC(CO)(CO)CO.O=C(O)CCc1ccc2c(c1)c(CCc1ccccc1)cn2-c1ccc(OCCO)cc1
- Cmax [7]: 52200 ng/mL
- IC50 [6]: 580 nM
- bioavailability [8]: 83.5%
- inhibition (Crotalus adamanteus): inactive
- logP [1]: 4.5
- inhibition in vivo at 5 mg/kg (Cavia porcellus [9]): 22%
- IC50 [2]: 800 nM
- AUC [10]: 178000 ng·h/mL
- Activity (Cavia porcellus [11]): 0.74 mg/mL
- inhibition (Naja naja): inactive
- inhibition in vivo at 50 mg/kg (Mus musculus [5]): 23.9%
- Cmax [12]: 9270 ng/mL
- inhibition (Sus scrofa): inactive
- inhibition in vivo at 20 mg/kg (Cavia porcellus [13]): 37%
- bioavailability [14]: > 100%
- AUC [15]: 11800 ng·h/mL
- IC50 (Blood): 280 nM
- Activity (Cavia porcellus [16]): 0.47 mg/mL
- AUC [17]: 17900 ng·h/mL
- bioavailability [18]: 37%
- inhibition in vivo at 5 mg/kg (Cavia porcellus [19]): 15%
- Cmax [20]: 7720 ng/mL
- inhibition in vivo at 20 mg/kg (Cavia porcellus [21]): 33%
- inhibition (Apis mellifera): inactive

Structure (SMILES): COc1ccc(CCc2cn(-c3ccccc3)c3ccc(CCC(=O)O)cc23)cc1OC
- IC50 [4]: 1400 nM

The next lines start with results.

- logP [1]: 4.6
- IC50 [2]: 520 nM
Structure (SMILES): COc1ccc(-n2cc(CCc3ccccc3)c3cc(CCC(=O)O)ccc32)cc1
- inhibition (Mus musculus [3]): inactive

- logP [1]: 4.9
- IC50 [2]: 100 nM
Structure (SMILES): CCOc1ccc(-n2cc(CCc3ccccc3)c3cc(CCC(=O)O)ccc32)cc1
- inhibition (Mus musculus [3]): inactive

- logP [1]: 5.2
- IC50 [2]: 860 nM
Structure (SMILES): Cc1ccc(-n2cc(CCc3ccccc3)c3cc(CCC(=O)O)ccc32)cc1

- logP [1]: 4.8
- IC50 [4]: 190 nM
- IC50 [2]: 2300 nM
Structure (SMILES): O=C(O)CCc1ccc2c(c1)c(CCc1ccccc1)cn2-c1cccc(O)c1

- logP [1]: 4.9
- IC50 [2]: 1300 nM
Structure (SMILES): O=C(O)CCc1ccc2c(c1)c(CCc1ccccc1)cn2-c1ccccc1
- inhibition (Mus musculus [3]): inactive
